{"source": "ChEMBL document CHEMBL3259517", "about": "“Synthesis and evaluation of phosphorus containing, specific CDK9/CycT1 inhibitors” (J Med Chem, 2014)", "key": {"[1]": {"system": "Human immunodeficiency virus 1", "assay": "Antiviral activity against HIV1 HTLV-3B infected in human MT4 cells assessed as inhibition of virus proliferation by measuring host cell viability at 25 nM relative to control", "assay_type": "functional", "procedure,_shortened": "(§1)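 HIV-1 HTLV-IIIB (3400 TCID50/mL per well; titre set by virus yield assay) infected MT4 cells, 2−3 × 10⁴/well in RPMI1640 with 10% FCS, penicillin and streptomycin, cultured as for the 7-day viability assay (37 °C, 5% CO2). Test compounds were at 1250 nM and AZT control at 25 nM. Read-out was MTT (4 h, DMSO, A540), given relative to infected untreated cells (100%).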"}, "CDK9/cyclin T1 [2]": {"biological_target": "T1, CDK9/cyclin T1 (Homo sapiens, UniProt P50750)", "T1 sequence (O60563 whole entry)": "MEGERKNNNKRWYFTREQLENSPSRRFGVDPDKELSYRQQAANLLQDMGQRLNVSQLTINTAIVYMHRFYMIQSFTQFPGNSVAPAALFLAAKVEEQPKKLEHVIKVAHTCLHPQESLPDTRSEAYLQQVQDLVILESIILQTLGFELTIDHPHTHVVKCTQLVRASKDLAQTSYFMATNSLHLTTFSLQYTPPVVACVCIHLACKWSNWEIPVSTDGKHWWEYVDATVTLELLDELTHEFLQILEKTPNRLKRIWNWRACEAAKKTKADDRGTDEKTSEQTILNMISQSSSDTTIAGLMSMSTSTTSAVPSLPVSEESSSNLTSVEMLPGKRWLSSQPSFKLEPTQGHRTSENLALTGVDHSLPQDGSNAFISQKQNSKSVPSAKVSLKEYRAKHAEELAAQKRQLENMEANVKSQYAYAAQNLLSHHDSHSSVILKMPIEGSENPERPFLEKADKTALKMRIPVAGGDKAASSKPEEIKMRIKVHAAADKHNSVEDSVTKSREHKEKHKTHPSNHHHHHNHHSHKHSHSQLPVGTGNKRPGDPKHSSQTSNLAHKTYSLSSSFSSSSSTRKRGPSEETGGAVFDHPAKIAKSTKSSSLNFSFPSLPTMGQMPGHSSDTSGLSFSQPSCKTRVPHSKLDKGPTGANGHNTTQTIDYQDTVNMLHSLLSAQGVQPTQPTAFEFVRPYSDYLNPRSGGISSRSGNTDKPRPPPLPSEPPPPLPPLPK", "T1 sequence (P50750 whole entry)": "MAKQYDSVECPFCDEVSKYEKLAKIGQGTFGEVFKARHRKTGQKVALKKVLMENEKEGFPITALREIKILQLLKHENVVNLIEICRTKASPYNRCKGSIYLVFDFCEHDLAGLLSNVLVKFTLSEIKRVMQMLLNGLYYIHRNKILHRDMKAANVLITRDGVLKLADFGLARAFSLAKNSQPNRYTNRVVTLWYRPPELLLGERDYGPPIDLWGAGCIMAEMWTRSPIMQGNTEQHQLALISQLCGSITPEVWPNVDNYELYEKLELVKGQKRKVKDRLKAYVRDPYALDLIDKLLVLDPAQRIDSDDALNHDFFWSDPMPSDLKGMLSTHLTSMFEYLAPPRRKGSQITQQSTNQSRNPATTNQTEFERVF", "assay": "Inhibition of CDK9/CycT1 (unknown origin)", "assay_type": "protein-complex assay"}, "CDK9/cyclin T1 [3]": {"biological_target": "T1, CDK9/cyclin T1", "assay": "Inhibition of CDK9/CycT1 (unknown origin) expressed in HEK293 cells using GST-CTDII as substrate"}, "CDK9/cyclin T1 [4]": {"biological_target": "T1, CDK9/cyclin T1", "assay": "Inhibition of CDK9/CycT1 (unknown origin) using TAMRA-Rbtide and ATP as substrate after 1 hr", "assay_type": "protein-complex assay"}, "[5]": {"assay": "Cytotoxicity against human MT4 cells assessed as cell viability at 2500 nM after 7 days by MTT assay relative to control", "assay_type": "cell-based", "conditions": "read-out: Activity", "procedure,_shortened": "(§2)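 MT4 cells (2−3 × 10⁴/well) in RPMI1640 with 10% FCS, penicillin and streptomycin, exposed to compound at 2500 or 1250 nM for 7 days at 37 °C, 5% CO2. MTT added for 4 h, supernatant removed, formazan dissolved in DMSO, absorbance read at 540 nm. Viability expressed relative to untreated cells (100%).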"}, "[6]": {"assay": "Cytotoxicity against human MT4 cells assessed as cell viability at 1250 nM after 7 days by MTT assay relative to control", "assay_type": "cell-based", "conditions": "read-out: Activity", "procedure,_shortened": "as §2"}, "[7]": {"system": "Human immunodeficiency virus 1", "assay": "Antiviral activity against HIV1 HTLV-3B infected in human MT4 cells assessed as inhibition of virus proliferation by measuring host cell viability at 1250 nM relative to control", "assay_type": "functional", "procedure,_shortened": "as §1"}, "[8]": {"biological_target": "Interleukin-1 receptor-associated kinase 3 (Homo sapiens) (UniProt Q9Y616)", "sequence (Q9Y616 whole entry)": "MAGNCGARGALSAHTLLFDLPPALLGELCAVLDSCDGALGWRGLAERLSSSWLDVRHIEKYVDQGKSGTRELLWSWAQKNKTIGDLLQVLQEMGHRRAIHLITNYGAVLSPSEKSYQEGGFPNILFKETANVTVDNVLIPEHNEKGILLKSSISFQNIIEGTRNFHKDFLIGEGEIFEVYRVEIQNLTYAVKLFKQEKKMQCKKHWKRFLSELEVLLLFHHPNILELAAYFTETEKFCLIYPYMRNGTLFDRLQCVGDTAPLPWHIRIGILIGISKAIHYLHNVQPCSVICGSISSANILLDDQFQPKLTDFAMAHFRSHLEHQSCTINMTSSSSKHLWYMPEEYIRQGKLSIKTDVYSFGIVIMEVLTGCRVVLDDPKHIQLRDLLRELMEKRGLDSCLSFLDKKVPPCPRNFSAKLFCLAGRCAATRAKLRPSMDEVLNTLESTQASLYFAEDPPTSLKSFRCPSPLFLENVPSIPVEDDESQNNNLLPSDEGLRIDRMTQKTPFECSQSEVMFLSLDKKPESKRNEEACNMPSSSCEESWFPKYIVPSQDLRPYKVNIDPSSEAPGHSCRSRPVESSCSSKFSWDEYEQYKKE", "assay": "Binding to IRAK3 (unknown origin) at 1 uM"}}, "note": "pIC50: −log10 of the molar value.", "data": [{"compound": "Cc1cn([C@H]2C[C@H](N=[N+]=[N-])[C@@H](CO)O2)c(=O)[nH]c1=O", "note": "[ZIDOVUDINE]", "values": [{"measurement": "Activity", "setting": "[1]", "value": 132, "unit": "%"}]}, {"compound": "Cc1ccc(Nc2cc(-c3cccc(N)c3)ncn2)cc1NS(C)(=O)=O", "values": [{"measurement": "pIC50", "setting": "CDK9/cyclin T1 [2]", "value": 6.89}]}, {"compound": "COc1ccccc1-c1cc(Nc2ccc(C)c(NS(C)(=O)=O)c2)ncn1", "values": [{"measurement": "pIC50", "setting": "CDK9/cyclin T1 [3]", "value": 7.52}]}, {"compound": "CCCP(=O)(O)Cc1cccc(Nc2cc(-c3ccccc3OCc3ccccc3)ncn2)c1", "values": [{"measurement": "pIC50", "setting": "CDK9/cyclin T1 [4]", "value": 6.85}, {"measurement": "viability at 168 h, 2.5 µM", "setting": "[5]", "value": 141, "unit": "%"}, {"measurement": "viability at 168 h, 1.25 µM", "setting": "[6]", "value": 158, "unit": "%"}, {"measurement": "Host cell viability relative to infected untreated cells", "setting": "[7]", "value": 141, "unit": "%"}, {"measurement": "residual activity", "setting": "[8]", "value": 18, "unit": "%"}]}]}
